Assay results from ChEMBL document CHEMBL1138764, “Resistance-modifying agents. 11.(1) Pyrimido[5,4-d]pyrimidine modulators of antitumor drug activity. Synthesis and structure-activity relationships for nucleoside transport inhibition and binding to alpha1-acid glycoprotein” (J Med Chem, 2004).
Several values for one entry are separate records, joined by “and”; a condition that tells them apart may be missing. Identical values can stand only once. Activity calls are given as the source filed them. No cut-off for these calls is given here.

Legend:
L1210 [1] = test: Inhibition of [3H]thymidine uptake in L1210 cells at 10 uM; format: functional; conditions: Mus musculus
Outline: (§1)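 ³H-thymidine uptake into L1210 leukaemia cells measured by a modified rapid-mixing technique with inhibitor-stop. Values are mean ± SD of three or more separate determinations. IC50 is interpolated from concentration–inhibition curves.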

L1210 [2] = test: Inhibition of [3H]thymidine uptake in L1210 cells; format: functional, cell-based; conditions: Mus musculus; outline: as §1
L1210 [3] = test: Inhibition of [3H]thymidine uptake in L1210 cells at 1 uM; format: functional; conditions: Mus musculus; outline: as §1
L1210 [4] = test: Compound was tested for the inhibition of [3H]thymidine uptake in L1210 cells at 0.1 uM; format: functional; conditions: Mus musculus; outline: as §1
L1210 [5] = test: Inhibition of [3H]thymidine uptake in L1210 cells in the presence of 5 mg/mL human AGP at 1 uM; format: functional, Mus musculus
Outline: (§2)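 Rapid-mixing, inhibitor-stop ³H-thymidine uptake into L1210 leukaemia cells run with 5 mg/mL human AGP present. Values are mean ± SD of three or more separate determinations. Significance of the difference from inhibition without AGP is taken at p ≤ 0.05.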

L1210 [6] = test: Tested for the reduction in inhibition of [3H]thymidine uptake in L1210 cells in the presence of 5 mg/mL human AGP; format: functional, Mus musculus; outline: as §2
L1210 [7] = test: Compound was tested for the inhibition of [3H]thymidine uptake in L1210 cells at 100 uM; format: functional; conditions: Mus musculus; outline: as §1

Row | Structure (SMILES) | inhibition at 10 µM (L1210 [1]) [%] | IC50 (L1210 [2]) [nM] | inhibition at 1 µM (L1210 [3]) [%] | Reduction (L1210 [6]) | other results
1 | COCCOc1nc(N(C)Cc2ccccc2)c2nc(OCCOC)nc(N(C)Cc3ccccc3)c2n1 | 68 | 3800 | 17 |  | 
2 | COCCOc1nc(NCc2ccccc2)c2nc(OCCOC)nc(NCc3ccccc3)c2n1 | 78 | 2400 | 31 |  | 
3 | COc1ccc(CN(C)c2nc(OCCCO)nc3c(N(C)Cc4ccc(OC)c(OC)c4)nc(OCCCO)nc23)cc1OC |  | 750 | 54 |  | 
4 | COc1ccc(CN(C)c2nc(N(CCO)CCO)nc3c(N(C)Cc4ccc(OC)cc4)nc(N(CCO)CCO)nc23)cc1 |  | 840 | 71 | 46% | inhibition at 0.1 µM (L1210 [4]): 27%; Inhibition (L1210 [5]): 40%
5 | OCCN(CCO)c1nc(N2CCCCC2)c2nc(N(CCO)CCO)nc(N3CCCCC3)c2n1 [DIPYRIDAMOLE] |  | 340 |  | 87% and 96% | 
6 | c1ccc(CNc2ncnc3c(NCc4ccccc4)ncnc23)cc1 | 40 |  |  |  | 
7 | CCCOc1nc(N2CCCCC2)c2nc(OCCC)nc(N3CCCCC3)c2n1 | 37 | 52000 |  |  | inhibition at 100 µM (L1210 [7]): 60%
8 | COc1ccc(CN(C)c2nc(NCC(C)O)nc3c(N(C)Cc4ccc(OC)c(OC)c4)nc(NCC(C)O)nc23)cc1OC (centres undefined) |  |  | 73 | 22% | Inhibition (L1210 [5]): 57%
9 | OCCNc1nc(NCc2ccccc2)c2nc(NCCO)nc(NCc3ccccc3)c2n1 |  | 750 | 46 |  | 
10 | COc1ccc(CN(C)c2nc(OCCCO)nc3c(N(C)Cc4ccc(OC)cc4)nc(OCCCO)nc23)cc1 |  | 220 | 78 | 59% | inhibition at 0.1 µM (L1210 [4]): 38%; Inhibition (L1210 [5]): 32%
11 | CC(O)CNc1nc(N(C)Cc2ccccc2)c2nc(NCC(C)O)nc(N(C)Cc3ccccc3)c2n1 (centres undefined) |  | 700 | 56 | 77% | inhibition at 0.1 µM (L1210 [4]): 24%; Inhibition (L1210 [5]): 12%
12 | OCCOc1nc(N2CCCCC2)c2nc(OCCO)nc(N3CCCCC3)c2n1 |  | 6300 | 13 |  | 
13 | COc1ccc(CNc2nc(NCC(C)O)nc3c(NCc4ccc(OC)c(OC)c4)nc(NCC(C)O)nc23)cc1OC (centres undefined) |  | 400 | 83 | 12% | inhibition at 0.1 µM (L1210 [4]): 38%; Inhibition (L1210 [5]): 73%
14 | Clc1nc(NCc2ccccc2)c2nc(Cl)nc(NCc3ccccc3)c2n1 |  |  |  |  | inhibition (L1210 [7]): inactive
15 | CC(C)Oc1nc(N2CCCCC2)c2nc(OC(C)C)nc(N3CCCCC3)c2n1 | 23 |  |  |  | 
16 | COCC(C)Oc1nc(N2CCCCC2)c2nc(OC(C)COC)nc(N3CCCCC3)c2n1 (centres undefined) | 62 |  |  |  | inhibition at 100 µM (L1210 [7]): 96%
17 | OCC(O)COc1nc(N2CCCCC2)c2nc(OC[C@H](O)CO)nc(N3CCCCC3)c2n1 (some centres undefined) | 32 |  |  |  | inhibition at 100 µM (L1210 [7]): 87%
18 | COc1ccc(CNc2nc(NCCO)nc3c(NCc4ccc(OC)cc4)nc(NCCO)nc23)cc1 |  | 930 | 56 | 40% | inhibition at 0.1 µM (L1210 [4]): 10%; Inhibition (L1210 [5]): 35%
19 | CC(O)CNc1nc(NCc2ccccc2)c2nc(NCC(C)O)nc(NCc3ccccc3)c2n1 (centres undefined) | 84 | 3000 | 33 |  | 
20 | CCC(C)COc1nc(N2CCCCC2)c2nc(OCC(C)CC)nc(N3CCCCC3)c2n1 (centres undefined) |  |  |  |  | inhibition (L1210 [1]): inactive
21 | COc1ccc(CNc2nc(OCCO)nc3c(NCc4ccc(OC)c(OC)c4)nc(OCCO)nc23)cc1OC |  |  | 56 | 46% | Inhibition (L1210 [5]): 30%
22 | COc1ccc(CNc2nc(OCCCO)nc3c(NCc4ccc(OC)c(OC)c4)nc(OCCCO)nc23)cc1OC |  |  | 71 | 34% | Inhibition (L1210 [5]): 47%
23 | OCCCOc1nc(N2CCCCC2)c2nc(OCCCO)nc(N3CCCCC3)c2n1 | 76 |  | 35 |  | 
24 | OCCN(CCO)c1nc(N2CCc3ccccc3C2)c2nc(N(CCO)CCO)nc(N3CCc4ccccc4C3)c2n1 | 100 | 720 | 72 | 31% | 

Row | Structure (SMILES) | inhibition at 10 µM (L1210 [1]) [%] | IC50 (L1210 [2]) [nM] | inhibition at 1 µM (L1210 [3]) [%] | Reduction (L1210 [6]) | other results
25 | COc1ccc(CN(C)c2nc(NCC(C)O)nc3c(N(C)Cc4ccc(OC)cc4)nc(NCC(C)O)nc23)cc1 (centres undefined) |  |  | 39 | 86% | Inhibition (L1210 [5]): 5%
26 | COc1ccc(CNc2nc(N(CCO)CCO)nc3c(NCc4ccc(OC)c(OC)c4)nc(N(CCO)CCO)nc23)cc1OC | 98 | 270 | 73 | 25% | Inhibition (L1210 [5]): 53%
27 | Clc1nc(Cl)c2nc(Cl)nc(Cl)c2n1 |  |  |  |  | inhibition (L1210 [7]): inactive
28 | C[C@H](O)COc1nc(N2CCCCC2)c2nc(OC[C@@H](C)O)nc(N3CCCCC3)c2n1 | 92 | 900 | 47 | 55% | Inhibition (L1210 [5]): 20%
29 | COc1ccc(CNc2nc(OC[C@@H](C)O)nc3c(NCc4ccc(OC)cc4)nc(OC[C@H](C)O)nc23)cc1 |  |  | 68 |  | 
30 | CCCOc1nc(N(C)Cc2ccccc2)c2nc(OCCC)nc(N(C)Cc3ccccc3)c2n1 | 8 |  |  |  | 
31 | OCCN(CCO)c1nc(NCc2ccc(C(F)(F)F)cc2)c2nc(N(CCO)CCO)nc(NCc3ccc(C(F)(F)F)cc3)c2n1 | 60 |  | 32 |  | 
32 | CCN(CC)c1nc(N2CCCCC2)c2nc(N(CC)CC)nc(N3CCCCC3)c2n1 |  |  |  |  | inhibition (L1210 [1]): inactive
33 | OCCN(CCO)c1nc(NCc2ccc3c(c2)OCO3)c2nc(N(CCO)CCO)nc(NCc3ccc4c(c3)OCO4)c2n1 |  |  | 73 | 36% | Inhibition (L1210 [5]): 47%
34 | OCCN(CCO)c1nc(N2CCCC(O)C2)c2nc(N(CCO)CCO)nc(N3CCCC(O)C3)c2n1 (centres undefined) | 50 | 2600 | 28 |  | 
35 | COCCOc1nc(N2CCCCC2)c2nc(OCCOC)nc(N3CCCCC3)c2n1 | 63 | 4600 | 20 |  | 
36 | COc1ccc(CNc2nc(N(CCO)CCO)nc3c(NCc4ccc(OC)cc4)nc(N(CCO)CCO)nc23)cc1 | 96 | 250 | 65 | 29% | 
37 | c1nc(N2CCCCC2)c2ncnc(N3CCCCC3)c2n1 |  |  |  |  | inhibition (L1210 [7]): inactive
38 | COCCOc1nc(N(Cc2ccccc2)Cc2ccccc2)c2nc(OCCOC)nc(N(Cc3ccccc3)Cc3ccccc3)c2n1 | 15 |  | 9 |  | 
39 | C[C@H](O)COc1nc(N(C)Cc2ccccc2)c2nc(OC[C@@H](C)O)nc(N(C)Cc3ccccc3)c2n1 |  |  | 55 | 84% | Inhibition (L1210 [5]): 9%
40 | CN(Cc1ccccc1)c1nc(OCCO)nc2c(N(C)Cc3ccccc3)nc(OCCO)nc12 | 87 | 800 | 49 | 55% | Inhibition (L1210 [5]): 22%
41 | COc1ccc(CNc2nc(OCCCO)nc3c(NCc4ccc(OC)cc4)nc(OCCCO)nc23)cc1 |  | 460 | 63 | 21% | 
42 | COC[C@H](COc1nc(N2CCCCC2)c2nc(OC[C@H](COC)OC)nc(N3CCCCC3)c2n1)OC | 100 |  |  |  | 
43 | CN(Cc1ccccc1)c1nc(OCCCO)nc2c(N(C)Cc3ccccc3)nc(OCCCO)nc12 | 77 | 1400 | 52 |  | 
44 | COCCN(CCOC)c1nc(N2CCCCC2)c2nc(N(CCOC)CCOC)nc(N3CCCCC3)c2n1 | 86 | 2070 | 29 | 50% | 
45 | COc1ccc(CN(C)c2nc(NCCO)nc3c(N(C)Cc4ccc(OC)c(OC)c4)nc(NCCO)nc23)cc1OC | 84 |  | 57 |  | 
46 | OCCN(CCO)c1nc(N2CCCCC2)nc2c(N(CCO)CCO)nc(N3CCCCC3)nc12 | 74 |  | 34 |  | 
47 | OCCN(CCO)c1nc(NCc2ccc(Cl)cc2)c2nc(N(CCO)CCO)nc(NCc3ccc(Cl)cc3)c2n1 | 92 | 1100 | 53 |  | 
